Here are results for 5 molecules from ChEMBL document CHEMBL5344437, “Novel Drug Screening Assay for Acanthamoeba castellanii and the Anti-Amoebic Effect of Carbonic Anhydrase Inhibitors” (J Med Chem, 2024).

Calls of active or inactive are those of the source. The calls are words filed in the database; no cut-off is given here.

Holding throughout (assay type): functional, organism-based
For experiment [1], the system named is Acanthamoeba castellanii. The experiment can be described thus: Anti-amoebic activity against Acanthamoeba castellanii ATCC 30010 cyst assessed as inhibition of excystation at 100 uM incubated for 72 hrs by crystal violet staining based assay. The method in brief: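 Axenic culture in PYG medium at +25 °C, grown past peak density to induce encystment; 1000 cysts per well added to inhibitor diluted in PYG, incubated 72 h at +25 °C. Methanol fix, 0.1% crystal violet stain (remaining cysts washed off), dissolve in 10% acetic acid, absorbance 590 nm. Unpaired t-test vs drug-free control; 6 replicates.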

Experiment [2] relates to Acanthamoeba castellanii. Description: Anti-amoebic activity against Acanthamoeba castellanii ATCC 30010 trophozoites assessed as reduction in amoebic growth at 100 uM incubated for 24 to 72 hrs by crystal violet staining based assay. Particulars: time 24-72 hrs. The method in brief: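 Trophozoites scraped from steady-state PYG culture, 1000 cells per well in inhibitor-containing PYG, +25 °C, separate plates read at 24, 48, 72 h. Methanol fix, 0.1% crystal violet, 10% acetic acid elution, A590. Two experiments, ≥3 wells each. Unpaired t-test vs drug-free control at 72 h.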

In experiment [3] the test system is Acanthamoeba castellanii. The experiment can be described thus: Anti-amoebic activity against Acanthamoeba castellanii ATCC 30010 cyst assessed as reduction in cyst survival at 1 mM incubated for 24 to 72 hrs by crystal violet staining based assay. Particulars: time 24-72 hrs. The gist of the method: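 Scraped PYG-grown cells, 1000 per well, exposed 24, 48 or 72 h at +25 °C. Medium-inhibitor solution then moved to new plates, topped with fresh medium, and held 5 days at +25 °C to allow excystation. Methanol fix, 0.1% crystal violet, 10% acetic acid, A590. Unpaired t-test vs control at 72 h.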

Experiment [4] has as its system Acanthamoeba castellanii. The experiment can be described thus: Anti-amoebic activity against Acanthamoeba castellanii ATCC 30010 cyst assessed as reduction in cyst survival at […] incubated for 24 to 72 hrs by crystal violet staining based assay. Particulars: time 24-72 hrs. The method in brief: (§1)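 Cyst survival: after 24, 48 or 72 h of inhibitor exposure of 1000 cells per well in PYG, the medium-inhibitor solution was moved to a new plate and topped up with fresh medium. It was then incubated 5 days at +25 °C so cysts could excyst. Wells were fixed with methanol, stained with 0.1% crystal violet, eluted with 10% acetic acid and read at 590 nm. Unpaired t-test versus control at 72 h.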

Experiment [5] relates to Acanthamoeba castellanii. The experiment can be described thus: Anti-amoebic activity against Acanthamoeba castellanii ATCC 30010 cyst assessed as inhibition of excystation at 10 uM incubated for 72 hrs by crystal violet staining based assay.
Experiment [6] deals with Acanthamoeba castellanii. Description: Anti-amoebic activity against Acanthamoeba castellanii ATCC 30010 trophozoites assessed as reduction in amoebic growth at 100 nM incubated for 24 to 72 hrs by crystal violet staining based assay. Particulars: time 24-72 hrs. The gist of the method:
(§2)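 Trophozoites scraped from an axenic PYG culture at +25 °C were plated at 1000 cells per well with an inhibitor dilution series in PYG medium, with a separate plate for each time point (24, 48, 72 h). Cells were fixed with methanol, stained with 0.1% crystal violet, dissolved in 10% acetic acid and read at 590 nm. Two experiments, 6–15 wells per concentration; unpaired t-test versus control at 72 h.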

The test system of experiment [7] is Acanthamoeba castellanii. Description: Anti-amoebic activity against Acanthamoeba castellanii ATCC 30010 cyst assessed as inhibition of excystation at >= 10 uM incubated for 72 hrs by crystal violet staining based assay.
Experiment [8] concerns Acanthamoeba castellanii. Description: Anti-amoebic activity against Acanthamoeba castellanii ATCC 30010 trophozoites assessed as reduction in amoebic growth at 1 to 100 uM incubated for 24 to 72 hrs by crystal violet staining based assay. The settings on record: dose 1-100 µM, time 24-72 hrs. The method in brief: as §2
Experiment [9] concerns Acanthamoeba castellanii. The experiment can be described thus: Anti-amoebic activity against Acanthamoeba castellanii ATCC 30010 trophozoites assessed as reduction in amoebic growth at 1 to 100 nM incubated for 24 to 72 hrs by crystal violet staining based assay. The settings on record: dose 1-100 nM, time 24-72 hrs. The method in brief:
as §2

Experiment [10] relates to Acanthamoeba castellanii. Description: Anti-amoebic activity against Acanthamoeba castellanii ATCC 30010 cyst assessed as reduction in cyst survival at 9.38 uM incubated for 24 to 72 hrs by crystal violet staining based assay. The settings on record: time 24-72 hrs. The gist of the method:
as §1

Experiment [11] has as its system Acanthamoeba castellanii. Description: Anti-amoebic activity against Acanthamoeba castellanii ATCC 30010 cyst assessed as inhibition of excystation at 188 nM incubated for 72 hrs by crystal violet staining based assay.
The test system of experiment [12] is Acanthamoeba castellanii. The experiment can be described thus: Anti-amoebic activity against Acanthamoeba castellanii ATCC 30010 trophozoites assessed as reduction in amoebic growth at 938 nM incubated for 24 to 72 hrs by crystal violet staining based assay. The settings on record: time 24-72 hrs. The method in brief:
as §2

Experiment [13] concerns Acanthamoeba castellanii. The experiment can be described thus: Anti-amoebic activity against Acanthamoeba castellanii ATCC 30010 cyst assessed as inhibition of excystation at >= 62.5 uM incubated for 72 hrs by crystal violet staining based assay.
Experiment [14] has as its system Acanthamoeba castellanii. The experiment can be described thus: Anti-amoebic activity against Acanthamoeba castellanii ATCC 30010 trophozoites assessed as reduction in amoebic growth at 15.6 uM incubated for 24 to 72 hrs by crystal violet staining based assay. The settings on record: time 24-72 hrs. The method in brief: as §2
The subject of experiment [15] is Acanthamoeba castellanii. Description: Anti-amoebic activity against Acanthamoeba castellanii ATCC 30010 cyst assessed as reduction in cyst survival at 7.81 to 250 uM incubated for 24 to 72 hrs by crystal violet staining based assay. Particulars: dose 7.81-250 µM, time 24-72 hrs. The method in brief: as §1
In experiment [16] the test system is Acanthamoeba castellanii. Description: Anti-amoebic activity against Acanthamoeba castellanii ATCC 30010 cyst assessed as reduction in cyst survival at >= 500 uM incubated for 24 to 72 hrs by crystal violet staining based assay. Particulars: time 24-72 hrs. The gist of the method:
as §1

On to `CC(=O)Nc1nnc(S(N)(=O)=O)s1`, for which the result in [1], in [2] and in experiment [3] was Active.

Turning to `CCN[C@H]1C[C@H](C)S(=O)(=O)c2sc(S(N)(=O)=O)cc21`, the result in [4], in experiment [5] and in experiment [6] was Active.

For `CCN[C@H]1CN(CCCOC)S(=O)(=O)c2sc(S(N)(=O)=O)cc21`, in [7], the result was Active. For the same molecule, the outcome in experiment [8] and in experiment [9] was inactive.

As to `CCOc1ccc2nc(S(N)(=O)=O)sc2c1`, the result in experiment [10], in experiment [11] and in [12] was Active.

Regarding `NN1CCN(NC(=S)S)CC1`, the result in experiment [13], in experiment [14] and in experiment [16] was Active. Besides, in experiment [15], the result was inactive.
